One assay relates to E. coli (25922). Kind of assay: Antimicrobial susceptibility test. The assay is classed as cell-based. The note with it: Escherichia coli, 18 h, read-out: MIC E. coli (25922). The method in brief:
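Exponential-phase cells diluted to about 5 × 10^5 cfu mL−1, in CA-MHB for S. aureus ATCC 29213 and MHB for E. coli ATCC 25922. Test compound serially diluted in DMSO from a DMSO stock; final DMSO 1% (v/v), with 1% DMSO controls. After 37 °C for 18 h, OD600 is read and % inhibition taken against controls. MIC is the lowest concentration giving ≥90% inhibition. Three independent assays.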

Another assay deals with T1, E. coli PBP 1b (Escherichia coli, UniProt P02919).
T1 sequence (P02919 1-844): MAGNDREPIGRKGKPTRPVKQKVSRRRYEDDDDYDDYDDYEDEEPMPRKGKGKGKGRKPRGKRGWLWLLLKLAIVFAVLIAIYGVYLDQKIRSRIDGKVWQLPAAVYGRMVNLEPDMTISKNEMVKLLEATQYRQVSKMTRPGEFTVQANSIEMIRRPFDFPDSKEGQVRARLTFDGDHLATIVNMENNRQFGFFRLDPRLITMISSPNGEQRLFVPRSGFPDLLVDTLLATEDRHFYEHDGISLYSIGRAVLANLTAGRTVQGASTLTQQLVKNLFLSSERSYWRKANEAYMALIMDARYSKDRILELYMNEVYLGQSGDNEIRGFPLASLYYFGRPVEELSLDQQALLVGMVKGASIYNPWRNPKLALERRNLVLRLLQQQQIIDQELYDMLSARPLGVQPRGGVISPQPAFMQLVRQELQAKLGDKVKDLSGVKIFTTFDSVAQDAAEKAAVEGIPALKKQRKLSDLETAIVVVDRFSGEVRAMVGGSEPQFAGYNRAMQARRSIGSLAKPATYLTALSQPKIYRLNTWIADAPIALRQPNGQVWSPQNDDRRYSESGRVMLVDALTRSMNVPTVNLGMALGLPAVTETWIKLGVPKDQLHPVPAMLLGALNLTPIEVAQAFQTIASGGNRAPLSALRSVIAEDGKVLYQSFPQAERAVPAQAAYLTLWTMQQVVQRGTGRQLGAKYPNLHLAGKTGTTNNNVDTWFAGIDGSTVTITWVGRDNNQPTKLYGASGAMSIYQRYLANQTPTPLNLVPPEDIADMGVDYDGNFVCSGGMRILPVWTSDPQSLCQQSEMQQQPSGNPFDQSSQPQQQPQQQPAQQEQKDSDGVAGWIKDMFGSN
Nature of the assay: Lipid II-based in vitro transglycosylation assay. The assay is classed as biochemical. The note with it: read-out: Inhibition of PBP 1b activity at 50 μM. Put shortly:
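E. coli PBP 1b (13.2 nM) is preincubated with test compound for 5 min at 30 °C. Buffer: 50 mM HEPES pH 7.5, 200 mM NaCl, 10 mM CaCl2, 0.08% decyl PEG, 10% DMSO, 15% methanol, 2 U μL−1 muramidase. Dansyl-lipid II (5 μM) is added for 5 min at 30 °C. Moenomycin A (1 μM, 10 min) quenches […]. Read by anion-exchange HPLC, in duplicate. IC50 from Hill fit; Ki via IC50 = Ki(1 + [s]/Km), Km = 1.8 μM.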

Broadly, the MIC is the least concentration at which growth counts as inhibited. As a reminder, the inhibition is the share of the control response that was lost under treatment.

Structures are written as SMILES.

Consider `C=C(C/C=C(\C)CCC=C(C)C)CCC(C)(C)/C=C/CC/C(C)=C\CO[C@H](COP(=O)(O)O[C@H]1O[C@H](C(N)=O)[C@@](C)(O)[C@H](OC(N)=O)[C@H]1O[C@@H]1O[C@H](CO[C@@H]2O[C@H](CO)[C@@H](O)[C@H](O)[C@H]2O)[C@@H](O[C@@H]2O[C@H](C)[C@@H](O[C@@H]3O[C@H](C(=O)NC4=C(O)CCC4=O)[C@H](O)[C@H](O)[C@H]3O)[C@H](O)[C@H]2NC(C)=O)[C@H](O)[C@H]1NC(C)=O)C(=O)O` [Moenomycin A], for which the MIC in the assay with E. coli (25922) was more than 96 µg/mL. For the same compound, the inhibition at 50 µM at E. coli PBP 1b amounted to 100%.

The values are drawn from publication PMC9033243 (RSC Advances, 2021).
